Source: ChEMBL document CHEMBL3108709, “Diversity-oriented synthesis yields a new drug lead for treatment of chagas disease” (ACS Med Chem Lett, 2014)
In brackets after ≈: the same amount, converted by molar mass. Values belong to the compound of their own block, whether it stands above or below them. Activity calls are given as the source filed them. No cut-off for these calls is given here.

Columns and labels:
[1] = test system: Trypanosoma cruzi; experiment: Antitrypanosomal activity against Trypanosoma cruzi Tulahuen infected in mouse NIH/3T3 cells assessed as multimode parasite growth inhibition after 4 days by beta-galactosidase reporter gene assay; type: functional, organism-based; settings: NIH3T3, 96 h
Method in brief: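 Recombinant Tulahuen T. cruzi stably expressing a beta-galactosidase reporter, cocultured with mouse NIH/3T3 fibroblast host cells. Compounds added to host cells before infection with parasites; growth inhibition read by reporter; IC50 in nM.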

[2] = Solubility of the compound in phosphate buffer saline; type: physicochemical
[3] = test system: Trypanosoma cruzi; experiment: Trypanocidal activity against Trypanosoma cruzi CA-I/72 infected in BESM cells assessed as parasite re-emergence at 40 nM treated for 29 days measured after 36 days; type: functional, organism-based
Method in brief: (§1)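 T. cruzi-infected bovine embryo skeletal muscle (BESM) cells treated with varying compound concentrations for 20 or 29 days, compound refreshed every other day, then followed up to 36 days post-treatment. Trypomastigote emergence into medium checked visually daily through treatment and post-treatment phases; no re-emergence taken as trypanocidal, delayed emergence as trypanostatic.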

[4] = test system: Trypanosoma cruzi; experiment: Trypanocidal activity against Trypanosoma cruzi CA-I/72 infected in BESM cells assessed as parasite re-emergence at 40 nM measured over 29 days of drug treatment; type: functional, organism-based; method in brief: as §1
[5] = Metabolic stability in mouse microsomes assessed as compound remaining at 1 uM after 1 hr; type: ADME, Microsome; settings: read-out: Stability
Method in brief: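 Mouse liver microsomes incubated 1 h with compound at 1 μM; result expressed as percent of compound remaining.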

[6] = Plasma protein binding in human; type: ADME, cell-free; settings: read-out: PPB (converted)
[7] = test system: Trypanosoma cruzi; experiment: Antitrypanosomal activity against amastigote stage of Trypanosoma cruzi Tulahuen infected in rat L6 cells assessed as parasite growth inhibition after 96 hrs by beta-galactosidase reporter gene assay; type: functional, organism-based; settings: L6, 96 h
[8] = Fraction unbound in human plasma; type: ADME, cell-free
[9] = test system: Trypanosoma cruzi; experiment: Trypanocidal activity against Trypanosoma cruzi CA-I/72 infected in BESM cells assessed as parasite re-emergence at 6.6 uM measured over 20 days of drug treatment; type: functional, organism-based; method in brief: as §1
[10] = test system: Trypanosoma cruzi; experiment: Trypanocidal activity against Trypanosoma cruzi CA-I/72 infected in BESM cells assessed as parasite re-emergence at 6.6 uM treated for 20 days measured after 37 days; type: functional, organism-based; method in brief: as §1
[11] = test system: Trypanosoma cruzi; experiment: Trypanocidal activity against Trypanosoma cruzi CA-I/72 infected in BESM cells assessed as parasite re-emergence at 370 nM treated for 29 days measured after 36 days; type: functional, organism-based; method in brief: as §1
[12] = test system: Trypanosoma cruzi; experiment: Trypanocidal activity against Trypanosoma cruzi CA-I/72 infected in BESM cells assessed as parasite re-emergence at 370 nM measured over 29 days of drug treatment; type: functional, organism-based; method in brief: as §1
[13] = test system: Plasma; experiment: Metabolic stability in human plasma; type: ADME, cell-free
[14] = test system: Trypanosoma cruzi; experiment: Trypanocidal activity against Trypanosoma cruzi CA-I/72 infected in BESM cells assessed as parasite re-emergence at 740 nM treated for 20 days measured after 37 days; type: functional, organism-based; method in brief: as §1
[15] = test system: Trypanosoma cruzi; experiment: Trypanocidal activity against Trypanosoma cruzi CA-I/72 infected in BESM cells assessed as parasite re-emergence at 740 nM measured over 20 days of drug treatment; type: functional, organism-based; method in brief: as §1
[16] = test system: Trypanosoma cruzi; experiment: Trypanocidal activity against Trypanosoma cruzi CA-I/72 infected in BESM cells assessed as parasite re-emergence at 250 nM treated for 20 days measured after 4 days; type: functional, organism-based; method in brief: as §1
[17] = test system: Trypanosoma cruzi; experiment: Trypanocidal activity against Trypanosoma cruzi CA-I/72 infected in BESM cells assessed as parasite re-emergence at 250 nM measured over 20 days of drug treatment; type: functional, organism-based; method in brief: as §1

- IC50 [1]: 0.127 µM
Compound: COc1ccc(CN(C)C[C@H]2Oc3c(NC(=O)c4ccncc4)cccc3C(=O)N([C@@H](C)CO)C[C@@H]2C)cc1

- IC50 [1]: 0.034 µM
Compound: C[C@H]1CN([C@@H](C)CO)C(=O)c2cccc(NC(=O)c3ccncc3)c2O[C@@H]1CN(C)Cc1ccccc1C(F)(F)F

- solubility [2]: 100 µM (≈ 50.4 µg/mL)
- IC50 [1]: > 32 µM
Compound: C[C@H]1CN([C@@H](C)CO)C(=O)c2cccc(NC(=O)c3ccncc3)c2O[C@@H]1CN(C)Cc1ccncc1

- remaining at 1 h, 1 µM [5]: 1%
- fraction unbound [6]: 0.01
- IC50 [7]: 0.022 µM
- solubility [2]: 1 µM (≈ 0.595 µg/mL)
- IC50 [1]: 0.005 µM
Compound: C[C@@H]1CN([C@H](C)CO)C(=O)c2cccc(NC(=O)c3ccncc3)c2O[C@H]1CN(C)Cc1ccc(Oc2ccccc2)cc1
- Activity [3]: Active
- Activity [4]: Active

- IC50 [7]: 0.061 µM
- IC50 [1]: 0.001 µM
Compound: CC(C)N1C[C@H](C)[C@@H](CN(C)Cc2ccc(Cl)cc2)Oc2c(NC(=O)c3ccncc3)cccc2C1=O

- IC50 [1]: 0.078 µM
Compound: COc1ccccc1CN(C)C[C@H]1Oc2c(NC(=O)c3ccncc3)cccc2C(=O)N([C@@H](C)CO)C[C@@H]1C

- IC50 [1]: 0.445 µM
Compound: C[C@H]1CN([C@@H](C)CO)C(=O)c2cccc(NC(=O)c3ccncc3)c2O[C@@H]1CN(C)Cc1c(Cl)cccc1Cl

- IC50 [1]: 0.045 µM
Compound: CC(C)N1C[C@H](C)[C@@H](CN(C)Cc2ccccc2Cl)Oc2c(NC(=O)c3ccncc3)cccc2C1=O

- solubility [2]: 100 µM (≈ 50.3 µg/mL)
- IC50 [1]: 0.012 µM
Compound: C[C@H]1CN([C@@H](C)CO)C(=O)c2cccc(NC(=O)c3ccncc3)c2O[C@@H]1CN(C)Cc1ccccc1

- IC50 [1]: < 0.001 µM
Compound: CC(C)N1C[C@H](C)[C@@H](CN(C)Cc2ccccc2)Oc2c(NC(=O)c3ccncc3)cccc2C1=O

- IC50 [1]: 0.027 µM
Compound: C[C@H]1CN([C@@H](C)CO)C(=O)c2cccc(NC(=O)c3ccncc3)c2O[C@@H]1CN(C)Cc1ccc(Cl)cc1Cl

- remaining at 1 h, 1 µM [5]: < 1%
- fraction unbound [6]: 0.05
- IC50 [7]: 0.67 µM
- solubility [2]: 87 µM (≈ 51.7 µg/mL)
- IC50 [1]: 0.45 µM
- fraction unbound [8]: 0.05
Compound: C[C@@H]1CN([C@@H](C)CO)C(=O)c2cccc(NC(=O)c3ccncc3)c2O[C@@H]1CN(C)Cc1ccc(Oc2ccccc2)cc1

- IC50 [1]: 0.165 µM
Compound: C[C@H]1CN([C@@H](C)CO)C(=O)c2cccc(NC(=O)c3ccncc3)c2O[C@@H]1CN(C)Cc1ccccc1Cl

- IC50 [1]: 0.001 µM
Compound: C[C@H]1CN([C@@H](C)CO)C(=O)c2cccc(NC(=O)c3ccncc3)c2O[C@@H]1CN(C)Cc1ccc(Cl)cc1

- remaining at 1 h, 1 µM [5]: 70%
- fraction unbound [6]: 0.01
- IC50 [7]: 0.031 µM
- solubility [2]: 2 µM (≈ 1.19 µg/mL)
- IC50 [1]: 0.002 µM
Compound: C[C@H](CO)N1C[C@H](C)[C@@H](CN(C)Cc2ccc(Oc3ccccc3)cc2)Oc2c(NC(=O)c3ccncc3)cccc2C1=O

Compound: O=C(Cn1ccnc1[N+](=O)[O-])NCc1ccccc1
- Activity [9]: Active
- Activity [10]: Active

- IC50 [1]: 0.01 µM
Compound: C[C@H]1CN([C@@H](C)CO)C(=O)c2cccc(NC(=O)c3ccncc3)c2O[C@@H]1CN(C)Cc1cc(Cl)cc(Cl)c1

- IC50 [1]: 0.001 µM
Compound: Cc1cccc(CN(C)C[C@H]2Oc3c(NC(=O)c4ccncc4)cccc3C(=O)N([C@@H](C)CO)C[C@@H]2C)c1

- IC50 [1]: 0.5 µM
Compound: CC(C)N1C[C@H](C)[C@@H](CN(C)Cc2ccc(Oc3ccccc3)cc2)Oc2c(NC(=O)c3ccccc3)cccc2C1=O

- IC50 [1]: 0.001 µM
Compound: C[C@H]1CN([C@@H](C)CO)C(=O)c2cccc(NC(=O)c3ccncc3)c2O[C@@H]1CN(C)Cc1ccc(Cl)c(F)c1

- IC50 [1]: 1.2 µM
Compound: CC(C)N1C[C@H](C)[C@@H](CN(C)Cc2ccc(Oc3ccccc3)cc2)Oc2c(NC(=O)C3CCN(C)CC3)cccc2C1=O

- IC50 [1]: 1 µM
Compound: CC(C)N1C[C@H](C)[C@@H](CN(C)Cc2ccc(Oc3ccccc3)cc2)Oc2c(NC(=O)C3CCNCC3)cccc2C1=O

- IC50 [7]: 0.083 µM
- solubility [2]: 64 µM (≈ 36.6 µg/mL)
- IC50 [1]: < 0.001 µM
Compound: C[C@H]1CN([C@@H](C)CO)C(=O)c2cccc(NC(=O)c3ccncc3)c2O[C@@H]1CN(C)Cc1ccc(Cl)c(Cl)c1

- IC50 [1]: 0.045 µM
Compound: CC(C)N1C[C@H](C)[C@@H](CN(C)Cc2ccc(Oc3ccccc3)cc2)Oc2c(NC(=O)c3cccnc3)cccc2C1=O

- IC50 [1]: 0.01 µM
Compound: C[C@H]1CN([C@@H](C)CO)C(=O)c2cccc(NC(=O)c3ccncc3)c2O[C@@H]1CN(C)Cc1ccc(-c2ccccc2)cc1

- IC50 [1]: 0.001 µM
Compound: C[C@H]1CN([C@@H](C)CO)C(=O)c2cccc(NC(=O)c3ccncc3)c2O[C@@H]1CN(C)Cc1cccc(C(F)(F)F)c1

- IC50 [1]: 0.015 µM
Compound: C[C@H]1CN([C@@H](C)CO)C(=O)c2cccc(NC(=O)c3ccncc3)c2O[C@@H]1CN(C)Cc1cccc(Cl)c1

- IC50 [1]: 0.014 µM
Compound: Cc1ccc(CN(C)C[C@H]2Oc3c(NC(=O)c4ccncc4)cccc3C(=O)N([C@@H](C)CO)C[C@@H]2C)cc1

- IC50 [1]: 0.025 µM
Compound: C[C@H]1CN([C@@H](C)CO)C(=O)c2cccc(NC(=O)c3ccncc3)c2O[C@@H]1CN(C)Cc1cccc(Cl)c1Cl

- IC50 [1]: 0.344 µM
Compound: CC(C)N1C[C@H](C)[C@@H](CN(C)Cc2ccc(Oc3ccccc3)cc2)Oc2c(NC(=O)c3ccccn3)cccc2C1=O

- IC50 [1]: 0.057 µM
Compound: C[C@H]1CN([C@@H](C)CO)C(=O)c2cccc(NC(=O)c3ccncc3)c2O[C@@H]1CN(C)Cc1cc(Cl)ccc1Cl

- Stability [13]: Unstable
- remaining at 1 h, 1 µM [5]: < 1%
- IC50 [7]: 0.075 µM
- solubility [2]: 98 µM (≈ 58.3 µg/mL)
- IC50 [1]: 0.016 µM
Compound: C[C@H](CO)N1C[C@H](C)[C@H](CN(C)Cc2ccc(Oc3ccccc3)cc2)Oc2c(NC(=O)c3ccncc3)cccc2C1=O
- Activity [11]: Active
- Activity [12]: Active

- IC50 [7]: 0.422 µM
- IC50 [1]: 0.013 µM
Compound: C[C@H]1CN([C@@H](C)CO)C(=O)c2cccc(NC(=O)c3ccncc3)c2O[C@@H]1CN(C)Cc1ccc(C(F)(F)F)cc1

- remaining at 1 h, 1 µM [5]: 77%
- fraction unbound [6]: 0.01
- IC50 [7]: 0.016 µM
- solubility [2]: 1 µM (≈ 0.595 µg/mL)
- IC50 [1]: 0.001 µM
Compound: C[C@H]1CN([C@@H](C)CO)C(=O)c2cccc(NC(=O)c3ccncc3)c2O[C@@H]1CN(C)Cc1ccc(Oc2ccccc2)cc1
- Activity [14]: Active
- Activity [15]: Active
- Activity [16]: inactive
- Activity [17]: inactive
- Activity [3]: Active
- Activity [4]: Active

- IC50 [1]: 0.05 µM
Compound: C[C@H]1CN([C@@H](C)CO)C(=O)c2cccc(NC(=O)c3ccncc3)c2O[C@@H]1CN(C)Cc1ccc(F)c(F)c1

- IC50 [7]: 0.288 µM
- IC50 [1]: 0.001 µM
Compound: CC(C)N1C[C@H](C)[C@@H](CN(C)Cc2ccc(Oc3ccccc3)cc2)Oc2c(NC(=O)c3ccncc3)cccc2C1=O

- remaining at 1 h, 1 µM [5]: 2%
- fraction unbound [6]: 0.01
- IC50 [7]: 0.024 µM
- solubility [2]: 1 µM (≈ 0.595 µg/mL)
- IC50 [1]: 0.001 µM
Compound: C[C@@H]1CN([C@@H](C)CO)C(=O)c2cccc(NC(=O)c3ccncc3)c2O[C@H]1CN(C)Cc1ccc(Oc2ccccc2)cc1
- Activity [3]: Active
- Activity [4]: Active

- IC50 [1]: 0.002 µM
Compound: CC(C)N1C[C@H](C)[C@@H](CN(C)Cc2cccc(Cl)c2)Oc2c(NC(=O)c3ccncc3)cccc2C1=O

- remaining at 1 h, 1 µM [5]: < 1%
- fraction unbound [6]: 0.05
- IC50 [7]: 1.2 µM
- solubility [2]: 86 µM (≈ 51.1 µg/mL)
- IC50 [1]: 0.26 µM
- fraction unbound [8]: 0.05
Compound: C[C@@H]1CN([C@H](C)CO)C(=O)c2cccc(NC(=O)c3ccncc3)c2O[C@@H]1CN(C)Cc1ccc(Oc2ccccc2)cc1

- IC50 [1]: 0.057 µM
Compound: COc1cccc(CN(C)C[C@H]2Oc3c(NC(=O)c4ccncc4)cccc3C(=O)N([C@@H](C)CO)C[C@@H]2C)c1

- remaining at 1 h, 1 µM [5]: < 1%
- fraction unbound [6]: 0.05
- IC50 [7]: 0.059 µM
- solubility [2]: 93 µM (≈ 55.3 µg/mL)
- IC50 [1]: 0.023 µM
- fraction unbound [8]: 0.05
Compound: C[C@H]1CN([C@@H](C)CO)C(=O)c2cccc(NC(=O)c3ccncc3)c2O[C@H]1CN(C)Cc1ccc(Oc2ccccc2)cc1
- Activity [3]: Active
- Activity [4]: Active

- IC50 [1]: 0.056 µM
Compound: Cc1ccccc1CN(C)C[C@H]1Oc2c(NC(=O)c3ccncc3)cccc2C(=O)N([C@@H](C)CO)C[C@@H]1C
